These results are taken from ChEMBL document CHEMBL4196224, “Novel Hypoxia-Inducible Factor 1α (HIF-1α) Inhibitors for Angiogenesis-Related Ocular Diseases: Discovery of a Novel Scaffold via Ring-Truncation Strategy” (J Med Chem, 2018).

Molecules are shown by their SMILES. Active and inactive are the calls of the source.

Series [1] has as its target T1, Hypoxia-inducible factor 1-alpha (Homo sapiens, UniProt Q16665). Briefly: Inhibition of HIF-1alpha in human HRE-A549 cells pre-incubated for 1 hr before exposure to hypoxia for 24 hrs by HRE-luciferase reporter gene assay. It counts as cell-based. The gist of the method: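 A549 cells stably carrying an HRE-luciferase reporter (G418 600 μg/mL selection), kept in DMEM/10% FBS and grown to 80-90% confluence. Serum withdrawn overnight, compound added 1 h before 24 h hypoxia (1% O2, 5% CO2, 94% N2, 37 °C). Luciferase read by luminometer. IC50 is the mean of three independent experiments with standard error.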
Target sequence in this assay (Q16665 whole entry): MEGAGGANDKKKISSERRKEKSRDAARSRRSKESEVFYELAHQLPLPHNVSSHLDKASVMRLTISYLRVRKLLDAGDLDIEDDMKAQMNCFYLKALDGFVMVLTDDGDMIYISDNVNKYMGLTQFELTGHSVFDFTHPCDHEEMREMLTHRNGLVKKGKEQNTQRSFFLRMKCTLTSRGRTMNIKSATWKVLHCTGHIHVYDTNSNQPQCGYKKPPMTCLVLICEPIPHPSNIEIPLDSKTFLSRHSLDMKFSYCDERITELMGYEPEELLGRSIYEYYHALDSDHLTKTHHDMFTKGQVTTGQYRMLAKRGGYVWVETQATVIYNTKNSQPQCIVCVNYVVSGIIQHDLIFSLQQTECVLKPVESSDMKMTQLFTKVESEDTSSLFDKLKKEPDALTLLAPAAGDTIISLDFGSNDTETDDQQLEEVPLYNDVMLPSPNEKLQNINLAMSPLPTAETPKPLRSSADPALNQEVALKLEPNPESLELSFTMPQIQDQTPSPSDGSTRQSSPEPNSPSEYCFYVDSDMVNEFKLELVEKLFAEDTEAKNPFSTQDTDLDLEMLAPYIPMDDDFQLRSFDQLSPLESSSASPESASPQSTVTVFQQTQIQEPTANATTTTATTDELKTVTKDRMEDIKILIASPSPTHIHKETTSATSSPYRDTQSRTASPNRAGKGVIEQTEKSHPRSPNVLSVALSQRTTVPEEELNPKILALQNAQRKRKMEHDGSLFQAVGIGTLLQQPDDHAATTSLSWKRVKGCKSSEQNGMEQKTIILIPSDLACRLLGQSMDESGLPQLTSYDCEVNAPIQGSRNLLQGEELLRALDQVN

The subject of series [2] is Mus musculus. Nature of the series: Suppression of hypoxia-mediated retinal neovascularization in mouse model of oxygen-induced retinopathy assessed as reduction in retinal neovascular tufts at 100 nM dosed via intravitreal route. It counts as functional, organism-based. The gist of the method: (§1)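 Newborn mice held in 75% ± 0.5% O2 from P7 to P12. Intravitreal injection of compound or PBS at P14 (n = 6). Retinas whole-mounted at P17 and stained with isolectin B4-594. Neovascular tuft area per retina measured by image analysis; mean ± SEM.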

The nature of series [3]: Aqueous solubility of the compound in DPBS incubated for 24 hrs by LC/MS/MS method relative to SH-1242. Format: physicochemical. The conditions noted are these: buffer.
The subject of series [4] is HUVEC. Nature of the series: Antiangiogenic activity in HUVEC exposed to human HeLa cells derived conditioned media assessed as inhibition of hypoxia-induced [3H]-thymidine incorporation at 100 nM incubated for 24 hrs by liquid scintillation counting assay. It counts as functional, cell-based. The gist of the method: (§2)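 Conditioned medium from RPE or HeLa cells grown in M199 with 1% FBS under hypoxia ± compound, passed through a 3 kDa cut-off filter. Proliferation: 5 x 10^3 endothelial cells on gelatin, 24 h, then CM 24 h; [3H]-thymidine incorporation, DNA solubilized in 0.2 N NaOH/0.1% SDS, scintillation counting. Migration: 1 x 10^5 cells in Transwell upper well over CM, 4 h, H&E stain, migrated cells counted. Tube formation: 2 x 10^5 cells on Matrigel in CM, 20 h, tube length measured in 5 random fields (x100).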
(In general: Incorporation of labelled thymidine or its analogues reports DNA synthesis.)

For series [5], the system named is HUVEC. Nature of the series: Antiangiogenic activity in HUVEC exposed to human HeLa cells derived conditioned media assessed as inhibition of hypoxia-induced cell migration at 100 nM incubated for 4 hrs by H and E staining based inverted phase contrast microscopy. It counts as functional. The gist of the method: as §2
In series [6] the test system is HUVEC. Nature of the series: Antiangiogenic activity in HUVEC exposed to human HeLa cells derived conditioned media assessed as inhibition of hypoxia-induced cell tube formation at 100 nM incubated for 20 hrs. It counts as functional, cell-based. The gist of the method: as §2
Series [7] deals with Mus musculus. Nature of the series: Suppression of hypoxia-mediated retinal neovascularization in mouse model of oxygen-induced retinopathy assessed as reduction in retinal neovascular tufts at 1 uM dosed via intravitreal route. Format: functional, organism-based. The gist of the method: as §1
Series [8] addresses T1, Hypoxia-inducible factor 1-alpha. Briefly: Inhibition of HIF-1alpha in human A549 cell lysates assessed as reduction in Hsp90 and HIF-1alpha interaction at 1.25 uM in presence of ATP for 30 mins at 37 degC by immunoprecipitation and immunoblotting assay. The gist of the method: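 Lysate from A549 cells exposed to 100 μM CoCl2 for 5 h, incubated with compound ± 20 mM ATP for 30 min at 37 °C. HIF-1α immunoprecipitated overnight at 4 °C, then protein G-agarose 2 h at 4 °C. Complex boiled in Laemmli buffer, run on 6% SDS-PAGE, blotted for HSP90.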
Target sequence in this assay (Q16665 whole entry, looked up): as the sequence (Q16665 whole entry) above

The species entered for series [9] is Homo sapiens. Briefly: Antiangiogenic activity in HRMEC exposed to human RPE cells derived conditioned media assessed as inhibition of hypoxia-induced [3H]-thymidine incorporation at 100 nM incubated for 24 hrs by liquid scintillation counting assay. Format: functional. The gist of the method:
as §2

Series [10] is filed under the species Homo sapiens. Briefly: Antiangiogenic activity in HRMEC exposed to human RPE cells derived conditioned media assessed as inhibition of hypoxia-induced cell migration at 100 nM incubated for 4 hrs by H and E staining based inverted phase contrast microscopy. It counts as functional. The gist of the method: as §2
The species named for series [11] is Homo sapiens. Nature of the series: Antiangiogenic activity in HRMEC exposed to human RPE cells derived conditioned media assessed as inhibition of hypoxia-induced tube formation at 100 nM incubated for 20 hrs. It counts as functional. The gist of the method: as §2
For series [12], the system named is Mus musculus. Nature of the series: Suppression of hypoxia-mediated retinal neovascularization in mouse model of oxygen-induced retinopathy assessed as reduction in retinal neovascular tufts at 100 nM dosed via intravitreal route relative to SH-1242. Format: functional, organism-based. The gist of the method: as §1
Series [13] concerns the target T1, Hypoxia-inducible factor 1-alpha. Nature of the series: Induction of HIF-1alpha destabilization in human HCT116 cells under hypoxic conditions at 100 nM by Western blot method. For orientation: In western blotting, separated proteins are transferred to a membrane and probed.
Target sequence in this assay (Q16665 whole entry, looked up): as the sequence (Q16665 whole entry) above
For series [14] the target is unchanged. Briefly: Induction of HIF-1alpha destabilization in human HCT116 cells under hypoxic conditions assessed as reduction in hypoxia-induced VEGFA mRNA expression at 100 nM.
Target sequence in this assay (Q16665 whole entry, looked up): as the sequence (Q16665 whole entry) above
For series [15] the target is unchanged. Briefly: Induction of HIF-1alpha destabilization in human HCT116 cells under hypoxic conditions assessed as reduction in hypoxia-induced VEGF production at 100 nM by ELISA. For orientation: In an ELISA, binding on a coated surface is turned into a signal by an enzyme label.
Target sequence in this assay (Q16665 whole entry, looked up): as the sequence (Q16665 whole entry) above

On to `COc1c(C(=O)Cc2ccc(Cl)c(Cl)c2)ccc2c1C=CC(C)(C)O2`, for which, in series [1], the midpoint of inhibition, the IC50, lay at 2880 nM.
On the same count and under the same terms, as for `COc1c(C(=O)Cc2ccc3c(c2)OCCO3)ccc2c1C=CC(C)(C)O2`, the figure is 1330 nM; as for `COc1c(C(=O)Cc2cccc(O)c2)ccc2c1C=CC(C)(C)O2`, 1440 nM.
Consider `COc1ccc([C@H](C)C(=O)c2ccc(NCc3ccc(C#N)cc3)cc2OC)cc1OC`, for which the result in the series on Mus musculus [2] was Active.
Regarding `COc1ccc(C(F)C(=O)c2ccc3c(c2OC)C=CC(C)(C)O3)cc1OC` (stereo unspecified), the 50% inhibitory concentration (IC50) (commonly the concentration that gives 50% inhibition) in series [1] stood at 6350 nM.
In the case of `COc1ccc(C(C)C(=O)c2ccc(N3CCCCC3)cc2OC)cc1OC` (racemic), the “fold change (FC)” value in [3] is 93. The outcome with HUVEC [4], with HUVEC [5], in the series on HUVEC [6], in the series on Mus musculus [2] and with Mus musculus [7] was Active.
As to `COc1ccc(C(C)C(=O)c2ccc(O)cc2OC)cc1OC` (racemic), the IC50 in series [1] was over 15000 nM.
In the case of `COc1c(C(=O)Cc2ccccc2O)ccc2c1C=CC(C)(C)O2`, half-maximal inhibition in series [1] (IC50) was put at 940 nM.
On the same count and under the same terms, as for `COc1ccc(CC(=O)c2ccc3c(c2OC)C=CC(C)(C)O3)cc1`, the figure is 6210 nM; as for `COc1c(C(=O)Cc2ccc(O)cc2)ccc2c1C=CC(C)(C)O2`, 790 nM; as for `COc1ccc(CC(O)c2ccc3c(c2OC)C=CC(C)(C)O3)cc1OC` (stereo unspecified), 8880 nM.
Still for that read-out and setting: to `COc1c(C(=O)Cc2ccc(F)c(F)c2)ccc2c1C=CC(C)(C)O2` belongs 1270 nM; to `COc1c(C(=O)Cc2cccc(F)c2)ccc2c1C=CC(C)(C)O2`, 360 nM; to `COc1c(C(=O)Cc2ccc(F)cc2)ccc2c1C=CC(C)(C)O2`, 1020 nM.
The same measure, in the same setting: to `COc1ccc(NC(=O)c2ccc3c(c2OC)C=CC(C)(C)O3)cc1OC` belongs 2040 nM.
With `COc1ccc(CC(=O)c2ccc3c(c2OC)C=CC(C)(C)O3)cc1OC`, the IC50 in [1] is 2150 nM. Further, the result with Mus musculus [2] and with Mus musculus [7] was Active.
As to `COc1ccc(C(C)C(=O)c2ccc3c(c2OC)C=CC(C)(C)O3)cc1OC` (racemic), the IC50 in series [1] came out at 1360 nM.
On the same count and under the same terms, to `COc1ccc(N(Cc2ccccc2)C(=O)c2ccc3c(c2OC)C=CC(C)(C)O3)cc1OC` belongs 10800 nM.
As for `COc1ccc([C@@H](C)C(=O)c2ccc(NCc3ccc(C#N)cc3)cc2OC)cc1OC`, the result in the series with Mus musculus [2] was Active.
In series [1], `COc1ccc(C(=O)C(C)c2ccc(OC)c(OC)c2)c(OC)c1` (racemic) returned an IC50 of over 15000 nM.
The same measure, in the same setting: as for `CCN(C(=O)c1ccc2c(c1OC)C=CC(C)(C)O2)c1ccc(OC)c(OC)c1`, the figure is 5250 nM; as for `COc1c(C(=O)Cc2ccc3c(c2)OCO3)ccc2c1C=CC(C)(C)O2`, 3410 nM.
Still for that read-out and setting: to `COc1ccc(CC(OC(C)=O)c2ccc3c(c2OC)C=CC(C)(C)O3)cc1OC` (stereo unspecified) belongs 3040 nM; to `COc1c(C(=O)Cc2ccccc2F)ccc2c1C=CC(C)(C)O2`, 100 nM; to `COc1ccc(N(C)C(=O)c2ccc3c(c2OC)C=CC(C)(C)O3)cc1OC`, 3150 nM.
Turning to `COc1ccc(C(C)C(=O)c2ccc(NCc3ccc(C#N)cc3)cc2OC)cc1OC` (racemic), in series [3], the “fold change (FC)” value was determined as 17. The result in the series on HUVEC [4], with HUVEC [5], with HUVEC [6], in the series listed under Homo sapiens [9], in the series filed under Homo sapiens [10] and in the series listed under Homo sapiens [11] was Active. The result (with Mus musculus [12]; in [13]; in series [14]; in series [15]) was Active. For the same molecule, in series [8], the inhibition result is “Active”.
The molecule `COc1c(C(=O)Cc2ccccc2)ccc2c1C=CC(C)(C)O2` returned an IC50 in series [1] of 880 nM.
Same read-out and setting: to `COc1ccc(C(Cc2ccccc2)C(=O)c2ccc3c(c2OC)C=CC(C)(C)O3)cc1OC` (stereo unspecified) belongs 12000 nM; to `COc1ccccc1CC(=O)c1ccc2c(c1OC)C=CC(C)(C)O2`, 3210 nM; to `COc1ccc(C(C)C(=O)c2ccc(N(C)C)cc2OC)cc1OC` (racemic), over 15000 nM.
`COc1ccc(C(C)C(=O)c2ccc(N3CCCC3)cc2)cc1OC` (racemic) returned an IC50 in series [1] of 2610 nM.
In turn, `C=CCC(C(=O)c1ccc2c(c1OC)C=CC(C)(C)O2)c1ccc(OC)c(OC)c1` (stereo unspecified) came in with an IC50 in series [1] of 8450 nM.
In series [1], `COc1cccc(CC(=O)c2ccc3c(c2OC)C=CC(C)(C)O3)c1` gave an IC50 of 820 nM. Compared with the last molecule, the IC50 is about 10-fold lower.
